Reference: ChEMBL document CHEMBL1140690, “5-((4-Aminopiperidin-1-yl)methyl)pyrrolotriazine dual inhibitors of EGFR and HER2 protein tyrosine kinases” (Bioorg Med Chem Lett, 2007)
The source made the active and inactive calls. No cut-off for these calls is given here.

Columns and labels:
GEO = test: Antitumor activity against human GEO cells xenografted in athymic mouse at 180 mg/kg, sc QD after 10 days; format: functional, organism-based; design: dose 180 mg/kg
NCI-N87 [1] = test: Antitumor activity against human N87 cells xenografted in athymic mouse at 180 mg/kg, po QD after 21 days; details: 504 h; for minimal effective dose at 180 mg/kg: read-out: MED
A2780 = test: Antiproliferative activity against human A2780 cells; format: functional, cell-based
Procedure, shortened: (§1)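 HT29 (colon carcinoma) and A2780 (ovarian carcinoma) lines, stated not to rely on EGFR or HER2 signalling, serve as counter-screen lines; proliferation IC50 reported.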

Liver = test: Metabolic stability in mouse liver microsomes at 3 uM after 10 mins in presence of NADPH; format: ADME, Microsome
Procedure, shortened: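 Mouse liver microsomes with NADPH; compound at 3 µM, incubated 10 min; metabolic rate expressed as nmol/min/mg protein.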

HT-29 = test: Antiproliferative activity against human HT29 cells; format: functional, cell-based; procedure, shortened: as §1
[2] = target: Epidermal growth factor receptor (Homo sapiens, UniProt P00533); test: Inhibition of human recombinant EGFR expressed in insect Sf9 cells
Sequence of Epidermal growth factor receptor (P00533 whole entry): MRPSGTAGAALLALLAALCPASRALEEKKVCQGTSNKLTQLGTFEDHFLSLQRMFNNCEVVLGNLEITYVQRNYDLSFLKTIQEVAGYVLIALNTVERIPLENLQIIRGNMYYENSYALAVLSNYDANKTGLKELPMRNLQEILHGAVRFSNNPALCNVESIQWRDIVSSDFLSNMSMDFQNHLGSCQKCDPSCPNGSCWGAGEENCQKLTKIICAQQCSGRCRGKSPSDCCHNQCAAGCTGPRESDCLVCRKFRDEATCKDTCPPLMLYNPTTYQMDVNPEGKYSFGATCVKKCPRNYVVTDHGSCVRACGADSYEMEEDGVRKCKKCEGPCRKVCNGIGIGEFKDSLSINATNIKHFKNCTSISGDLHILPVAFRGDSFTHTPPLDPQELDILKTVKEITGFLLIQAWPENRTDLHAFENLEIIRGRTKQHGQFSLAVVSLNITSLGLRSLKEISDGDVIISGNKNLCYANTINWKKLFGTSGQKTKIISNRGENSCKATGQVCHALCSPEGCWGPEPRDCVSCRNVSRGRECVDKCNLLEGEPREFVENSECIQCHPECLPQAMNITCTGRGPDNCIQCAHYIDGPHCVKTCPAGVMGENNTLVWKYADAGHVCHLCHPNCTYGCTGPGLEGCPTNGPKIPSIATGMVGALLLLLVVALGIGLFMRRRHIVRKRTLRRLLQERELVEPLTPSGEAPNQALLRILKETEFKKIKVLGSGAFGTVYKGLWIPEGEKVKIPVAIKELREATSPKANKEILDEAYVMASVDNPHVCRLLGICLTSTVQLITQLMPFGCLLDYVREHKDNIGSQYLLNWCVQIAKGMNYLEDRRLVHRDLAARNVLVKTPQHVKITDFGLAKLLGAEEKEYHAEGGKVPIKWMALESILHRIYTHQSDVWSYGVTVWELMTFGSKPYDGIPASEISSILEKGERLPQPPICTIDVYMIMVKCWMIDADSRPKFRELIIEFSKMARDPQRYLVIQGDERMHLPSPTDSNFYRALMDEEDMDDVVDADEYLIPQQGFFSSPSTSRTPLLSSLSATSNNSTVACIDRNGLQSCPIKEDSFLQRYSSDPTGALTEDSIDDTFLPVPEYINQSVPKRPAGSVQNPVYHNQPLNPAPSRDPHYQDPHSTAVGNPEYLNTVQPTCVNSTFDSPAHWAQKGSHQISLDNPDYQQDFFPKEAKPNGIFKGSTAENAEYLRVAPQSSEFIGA

[3] = AUC (0 to 4 hrs) in BALB/c mouse at 50 mg/kg, po after 4 hrs; format: ADME, organism-based; design: time < 4 hr, dose 50 mg/kg, route oral; details: plasma
NCI-N87 [4] = test: Antiproliferative activity against human N87 cells
[5] = Drug level in BALB/c mouse plasma at 50 mg/kg, po after 4 hrs; format: ADME, organism-based; design: dose 50 mg/kg, route oral
Procedure, shortened: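 Single oral 50 mg/kg dose in Tween 80/PEG400/water (10/40/50, v/v/v) to three male Balb/C mice; plasma concentration at 4 h averaged, AUC0–4h also derived.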

[6] = target: Receptor tyrosine-protein kinase erbB-2 (Homo sapiens, UniProt P04626); test: Inhibition of human recombinant HER2 expressed in insect Sf9 cells
Sequence of Receptor tyrosine-protein kinase erbB-2 (P04626 whole entry): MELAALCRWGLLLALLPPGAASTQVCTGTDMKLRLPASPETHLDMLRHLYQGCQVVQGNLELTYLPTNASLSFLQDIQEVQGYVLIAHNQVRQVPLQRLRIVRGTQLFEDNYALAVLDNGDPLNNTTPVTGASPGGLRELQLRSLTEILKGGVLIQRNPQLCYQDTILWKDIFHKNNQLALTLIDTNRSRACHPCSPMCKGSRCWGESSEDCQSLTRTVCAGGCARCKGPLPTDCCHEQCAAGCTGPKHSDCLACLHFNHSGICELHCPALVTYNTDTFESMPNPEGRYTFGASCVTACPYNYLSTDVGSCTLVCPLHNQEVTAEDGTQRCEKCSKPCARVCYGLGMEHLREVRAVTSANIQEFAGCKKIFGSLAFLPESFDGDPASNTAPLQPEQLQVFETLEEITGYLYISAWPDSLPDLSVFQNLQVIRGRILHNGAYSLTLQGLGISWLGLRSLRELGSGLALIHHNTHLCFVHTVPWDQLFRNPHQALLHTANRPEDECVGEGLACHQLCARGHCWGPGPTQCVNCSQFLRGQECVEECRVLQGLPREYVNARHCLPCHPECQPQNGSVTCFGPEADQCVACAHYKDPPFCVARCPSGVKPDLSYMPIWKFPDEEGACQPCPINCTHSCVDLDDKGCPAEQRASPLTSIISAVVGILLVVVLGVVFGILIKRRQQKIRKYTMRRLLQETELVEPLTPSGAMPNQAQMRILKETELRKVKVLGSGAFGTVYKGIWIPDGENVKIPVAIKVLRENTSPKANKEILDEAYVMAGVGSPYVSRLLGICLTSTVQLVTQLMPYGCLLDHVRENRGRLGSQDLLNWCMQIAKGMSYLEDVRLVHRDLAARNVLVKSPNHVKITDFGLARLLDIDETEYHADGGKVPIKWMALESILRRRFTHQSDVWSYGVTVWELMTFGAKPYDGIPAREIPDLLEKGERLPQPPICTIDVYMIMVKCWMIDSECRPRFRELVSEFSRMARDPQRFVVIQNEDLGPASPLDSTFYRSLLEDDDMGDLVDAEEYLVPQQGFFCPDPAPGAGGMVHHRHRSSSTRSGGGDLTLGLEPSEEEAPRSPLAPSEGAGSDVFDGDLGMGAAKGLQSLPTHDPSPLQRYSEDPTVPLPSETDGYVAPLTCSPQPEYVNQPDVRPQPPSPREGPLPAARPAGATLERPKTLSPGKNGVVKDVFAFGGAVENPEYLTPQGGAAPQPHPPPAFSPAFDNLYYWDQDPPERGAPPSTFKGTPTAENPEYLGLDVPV

[7] = Antitumor activity against human GEO cells xenografted in athymic mouse at 135 mg/kg, sc BID after 14 days; format: functional; details: 336 h, route subcutaneous
[8] = Inhibition of PKA; design: species or system Homo sapiens
Procedure, shortened: (§2)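 Kinase panel IC50s, each reported as the mean of at least three determinations.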

[9] = target: Tyrosine-protein kinase Lck (Homo sapiens, UniProt P06239); test: Inhibition of LCK
Sequence of Tyrosine-protein kinase Lck (P06239 whole entry): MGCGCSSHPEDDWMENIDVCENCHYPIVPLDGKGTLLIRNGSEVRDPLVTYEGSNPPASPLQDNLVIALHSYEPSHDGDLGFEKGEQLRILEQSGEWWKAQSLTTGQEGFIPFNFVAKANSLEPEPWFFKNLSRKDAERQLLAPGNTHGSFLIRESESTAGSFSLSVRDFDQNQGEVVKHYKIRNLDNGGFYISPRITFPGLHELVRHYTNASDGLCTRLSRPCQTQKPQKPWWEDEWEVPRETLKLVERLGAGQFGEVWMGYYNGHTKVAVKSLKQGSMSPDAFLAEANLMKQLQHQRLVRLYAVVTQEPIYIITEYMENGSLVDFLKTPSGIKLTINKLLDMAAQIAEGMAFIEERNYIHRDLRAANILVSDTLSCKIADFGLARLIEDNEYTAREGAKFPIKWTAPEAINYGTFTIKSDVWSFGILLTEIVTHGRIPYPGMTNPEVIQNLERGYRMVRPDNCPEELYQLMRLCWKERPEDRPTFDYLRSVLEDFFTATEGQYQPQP

HT29 = test: Antiproliferative activity against human HT29 cells
MAP kinase p38 = MAP kinase p38 (Homo sapiens, UniProt O15264+Q15759+Q16539+P53778); test: Inhibition of p38; format: protein assay
Procedure, shortened: (§3)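 Selectivity-panel kinase assays against each named kinase. IC50 reported as the mean of at least three determinations.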

CDK2/Cyclin E1 = CDK2/Cyclin E1 (Homo sapiens, UniProt P24941); test: Inhibition of CDK2; procedure, shortened: as §3
[10] = Antitumor activity against human GEO cells xenografted in athymic mouse at 240 mg/kg, […] after 10 days; format: functional; details: sc, 240 h
Procedure, shortened: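 Established subcutaneous GEO human colon carcinoma xenografts in athymic mice. Compound given orally once daily for 10 days (QD × 10) in Tween 80–PEG400–water (10/40/50).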

Protein kinase C (PKC) = test: Inhibition of PKC; design: species or system Homo sapiens; procedure, shortened: as §2
[11] = target: Hepatocyte growth factor receptor (Homo sapiens, UniProt P08581); test: Inhibition of Met; procedure, shortened: as §3
[12] = Antitumor activity against human GEO cells xenografted in athymic mouse at 120 mg/kg, sc QD after 10 days
[13] = target: Vascular endothelial growth factor receptor 2 (Homo sapiens, UniProt P35968); test: Inhibition of VEGFR2; procedure, shortened: as §3
Sequence of Vascular endothelial growth factor receptor 2 (P35968 whole entry): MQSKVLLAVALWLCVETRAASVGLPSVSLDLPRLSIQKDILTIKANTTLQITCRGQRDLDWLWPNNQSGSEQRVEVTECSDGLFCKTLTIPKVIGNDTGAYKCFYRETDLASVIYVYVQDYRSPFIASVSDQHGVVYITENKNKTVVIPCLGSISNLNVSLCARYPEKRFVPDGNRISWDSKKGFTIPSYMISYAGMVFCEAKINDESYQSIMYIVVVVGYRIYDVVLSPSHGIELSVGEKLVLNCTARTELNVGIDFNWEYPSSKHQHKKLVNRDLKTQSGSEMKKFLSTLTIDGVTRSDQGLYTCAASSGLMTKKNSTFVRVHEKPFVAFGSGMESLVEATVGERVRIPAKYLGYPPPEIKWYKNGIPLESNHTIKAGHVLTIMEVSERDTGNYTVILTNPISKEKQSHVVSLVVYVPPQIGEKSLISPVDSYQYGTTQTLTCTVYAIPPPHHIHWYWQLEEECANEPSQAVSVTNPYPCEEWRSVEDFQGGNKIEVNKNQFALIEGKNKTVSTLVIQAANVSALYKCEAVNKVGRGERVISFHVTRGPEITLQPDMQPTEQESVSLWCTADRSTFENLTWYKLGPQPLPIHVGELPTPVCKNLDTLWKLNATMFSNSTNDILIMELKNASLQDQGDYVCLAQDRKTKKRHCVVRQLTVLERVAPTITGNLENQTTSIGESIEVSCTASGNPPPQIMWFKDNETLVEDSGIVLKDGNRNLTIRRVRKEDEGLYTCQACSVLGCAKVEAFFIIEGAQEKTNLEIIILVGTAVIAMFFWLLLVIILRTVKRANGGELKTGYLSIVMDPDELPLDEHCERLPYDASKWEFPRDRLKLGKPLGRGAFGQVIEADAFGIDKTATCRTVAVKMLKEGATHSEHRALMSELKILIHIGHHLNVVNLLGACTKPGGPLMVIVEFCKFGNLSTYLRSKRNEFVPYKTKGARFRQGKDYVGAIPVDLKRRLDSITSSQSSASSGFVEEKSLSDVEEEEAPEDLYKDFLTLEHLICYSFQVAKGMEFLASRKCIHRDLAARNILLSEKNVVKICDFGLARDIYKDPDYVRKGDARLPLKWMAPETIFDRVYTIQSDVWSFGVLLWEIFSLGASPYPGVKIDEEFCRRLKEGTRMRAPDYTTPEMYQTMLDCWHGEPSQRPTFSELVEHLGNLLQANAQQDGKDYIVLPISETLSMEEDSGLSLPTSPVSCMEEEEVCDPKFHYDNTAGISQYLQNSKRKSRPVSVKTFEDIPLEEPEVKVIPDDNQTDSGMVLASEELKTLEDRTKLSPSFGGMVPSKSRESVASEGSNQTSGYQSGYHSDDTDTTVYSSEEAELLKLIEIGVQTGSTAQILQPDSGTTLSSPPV

NCI-N87 [14] = test: Antitumor activity against human N87 cells xenografted in athymic mouse at 240 mg/kg, sc QD after 21 days; format: functional; details: 504 h

| Structure (SMILES) | IC50 (A2780) | IC50 (HT-29) | IC50 [2] | AUC(0-t) at 4 h [3] | IC50 (NCI-N87 [4]) | concentration at 4 h [5] | IC50 [6] | also measured |
| --- | --- | --- | --- | --- | --- | --- | --- | --- |
| Cc1cncc(Cn2ncc3cc(Nc4ncnn5ccc(CN6CCC(N)CC6)c45)ccc32)c1 | > 5 µM | > 5 µM | 19 nM | 9.9 µM·h | 36 nM | 1.3 µM | 13 nM | Activity (GEO): inactive; inhibition in vivo at 180 mg/kg (NCI-N87 [1]): 89%; minimal effective dose at 180 mg/kg (NCI-N87 [1]): 120 mg/kg; metabolic rate (Liver): 0.06 nmol/min/mg |
| O=C(CO)NC1CCN(Cc2ccn3ncnc(Nc4ccc5c(cnn5Cc5cccc(F)c5)c4)c23)CC1 | 9.5 µM | 9.5 µM | 110 nM | – | 310 nM | – | 120 nM | – |
| Fc1cccc(Cn2ncc3cc(Nc4ncnn5ccc(CN6CCCNCC6)c45)ccc32)c1 | 3.6 µM | 3.6 µM | – | – | 110 nM | – | – | inhibition in vivo at 135 mg/kg ([7]; dose 135 mg/kg): 78%; minimal effective dose ([7]; read-out: MED): 90 mg/kg; inhibition in vivo at 180 mg/kg (NCI-N87 [1]): 121%; minimal effective dose at 180 mg/kg (NCI-N87 [1]): 90 mg/kg |
| Fc1cccc(Cn2ncc3cc(Nc4ncnn5ccc(COC[C@@H]6CNCCO6)c45)ccc32)c1 | – | 8.7 µM | – | – | – | – | – | IC50 [8]: > 50 µM |
| NC1CCN(Cc2ccn3ncnc(Nc4ccc5c(cnn5Cc5cccc(F)c5)c4)c23)CC1 | – | 4.3 µM | 35 nM | 14 µM·h | 35 nM | 2.7 µM | 23 nM | IC50 [8]: > 50 µM; IC50 [9]: 710 nM; IC50 (HT29): 4.3 µM; IC50 (MAP kinase p38): > 50 µM; inhibition in vivo at 180 mg/kg (NCI-N87 [1]): 133%; minimal effective dose at 180 mg/kg (NCI-N87 [1]): 60 mg/kg; IC50 (CDK2/Cyclin E1): 1900 nM; metabolic rate (Liver): 0.05 nmol/min/mg; inhibition in vivo at 240 mg/kg [10]: 85%; IC50 (Protein kinase C (PKC)): 2.2 µM; IC50 [11]: 3.9 µM; MED [12]: 120 mg/kg; IC50 [13]: 480 nM |
| Cc1cncc(COc2ccc(Nc3ncnn4ccc(CN5CCC(N)CC5)c34)cc2Cl)c1 | 3.5 µM | 3.5 µM | – | 7.8 µM·h | 180 nM | 1.8 µM | 60 nM | metabolic rate (Liver): 0 nmol/min/mg |
| NC1CCN(Cc2ccn3ncnc(Nc4ccc(OCc5cccc[n+]5[O-])c(Cl)c4)c23)CC1 | > 5 µM | > 5 µM | 70 nM | 15 µM·h | 110 nM | 3.9 µM | 18 nM | Activity (GEO): inactive; metabolic rate (Liver): 0 nmol/min/mg |
| NC1CCN(Cc2ccn3ncnc(Nc4ccc(OCc5cccc(F)c5)c(Cl)c4)c23)CC1 | – | – | 38 nM | – | 83 nM | – | 32 nM | – |
| NC1CCN(Cc2ccn3ncnc(Nc4ccc(OCc5cccnc5)c(Cl)c4)c23)CC1 | 2.7 µM | 2.7 µM | 150 nM | 30 µM·h | 230 nM | 7.5 µM | 36 nM | – |
| N[C@H]1CCN(Cc2ccn3ncnc(Nc4ccc5c(cnn5Cc5cccc(F)c5)c4)c23)C1 | 6.5 µM | 6.5 µM | 50 nM | – | 810 nM | – | 52 nM | – |
| CNC1CCN(Cc2ccn3ncnc(Nc4ccc5c(cnn5Cc5cccc(F)c5)c4)c23)CC1 | 7.3 µM | 7.3 µM | 63 nM | – | 78 nM | – | 54 nM | – |
| OCCNC1CCN(Cc2ccn3ncnc(Nc4ccc5c(cnn5Cc5cccc(F)c5)c4)c23)CC1 | 5.4 µM | 5.4 µM | – | – | 73 nM | – | 31 nM | – |
| NC1CCN(Cc2ccn3ncnc(Nc4ccc(OCc5ccccn5)c(Cl)c4)c23)CC1 | 2 µM | 2 µM | 36 nM | 13 µM·h | 58 nM | 3.7 µM | 22 nM | metabolic rate (Liver): 0.04 nmol/min/mg; inhibition in vivo at 240 mg/kg (NCI-N87 [14]; dose 240 mg/kg): 110%; minimal effective dose (NCI-N87 [14]; read-out: MED): 120 mg/kg |
| CC1(N)CCN(Cc2ccn3ncnc(Nc4ccc5c(cnn5Cc5cccc(F)c5)c4)c23)CC1 | – | 6.1 µM | 50 nM | – | 70 nM | – | 43 nM | IC50 (HT29): 6.1 µM |
| NCC1CCN(Cc2ccn3ncnc(Nc4ccc5c(cnn5Cc5cccc(F)c5)c4)c23)CC1 | 2.9 µM | 2.9 µM | 35 nM | – | 140 nM | – | 38 nM | – |
| NC1CCN(Cc2ccn3ncnc(Nc4ccc5c(cnn5Cc5ccncc5)c4)c23)CC1 | > 5 µM | > 5 µM | 530 nM | – | 470 nM | – | 190 nM | – |
| COc1cn2ncnc(Nc3ccc4c(cnn4Cc4cccc(F)c4)c3)c2c1CN1CCC(N)CC1 | – | – | 40 nM | – | 430 nM | – | 43 nM | – |
| CC(=O)NC1CCN(Cc2ccn3ncnc(Nc4ccc5c(cnn5Cc5cccc(F)c5)c4)c23)CC1 | – | > 10 µM | 380 nM | – | 290 nM | – | 180 nM | IC50 (HT29): > 10 µM |
| CS(=O)(=O)CCNC1CCN(Cc2ccn3ncnc(Nc4ccc5c(cnn5Cc5cccc(F)c5)c4)c23)CC1 | – | – | 200 nM | – | 700 nM | – | 190 nM | – |
| Fc1cccc(COc2ccc(Nc3ncnn4ccc(CN5CCCNCC5)c34)cc2Cl)c1 | – | – | 48 nM | – | 600 nM | – | 41 nM | – |
| CN(C)C1CCN(Cc2ccn3ncnc(Nc4ccc5c(cnn5Cc5cccc(F)c5)c4)c23)CC1 | 7.6 µM | 7.6 µM | 100 nM | – | 450 nM | – | 110 nM | – |
| N[C@@H]1CCN(Cc2ccn3ncnc(Nc4ccc5c(cnn5Cc5cccc(F)c5)c4)c23)C1 | 3.9 µM | 3.9 µM | 60 nM | – | 830 nM | – | 70 nM | – |
| COc1cn2ncnc(Nc3ccc4c(cnn4Cc4cccc(F)c4)c3)c2c1CN1CCCNCC1 | – | – | 190 nM | – | 3700 nM | – | 170 nM | – |
| NC1CCN(Cc2ccn3ncnc(Nc4ccc(OCc5cnccn5)c(Cl)c4)c23)CC1 | 3.5 µM | 3.5 µM | 32 nM | 21 µM·h | 72 nM | 6.3 µM | 26 nM | Activity (GEO): inactive; inhibition in vivo at 180 mg/kg (NCI-N87 [1]): 63%; minimal effective dose at 180 mg/kg (NCI-N87 [1]): 180 mg/kg; metabolic rate (Liver): 0.12 nmol/min/mg |
| Fc1cccc(Cn2ncc3cc(Nc4ncnn5ccc(CNC6CCNCC6)c45)ccc32)c1 | 5 µM | 5 µM | 110 nM | – | 1150 nM | – | 76 nM | – |
| NC1CCN(Cc2ccn3ncnc(Nc4ccc5c(cnn5Cc5ccccn5)c4)c23)CC1 | > 10 µM | > 10 µM | 47 nM | 3.6 µM·h | 120 nM | 1.6 µM | 35 nM | metabolic rate (Liver): 0.01 nmol/min/mg |
| NC1CCN(Cc2ccn3ncnc(Nc4ccc5c(cnn5Cc5cccnc5)c4)c23)CC1 | > 5 µM | > 5 µM | 190 nM | 22 µM·h | 86 nM | 4.5 µM | 34 nM | metabolic rate (Liver): 0.01 nmol/min/mg |
